Measurements taken from ChEMBL document CHEMBL3864175, “Sulfonamides as Selective NaV1.7 Inhibitors: Optimizing Potency and Pharmacokinetics to Enable in Vivo Target Engagement” (ACS Med Chem Lett, 2016).

Tests used:
[1] = Fraction unbound in rat plasma at 5 uM measured after 45 mins by LC-MS/MS analysis; type: ADME, cell-free
[2] = Oral bioavailability in dog at 1.7 mg/kg by LC-MS/MS analysis; type: ADME, organism-based, Canis lupus familiaris; details: in vivo
Procedure, shortened: (§1)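 Dogs given a 1.7 mg/kg oral dose as a solution in 30% HPBCD/70% water/KOH at pH = 10; plasma parameters derived from this oral dosing, with the iv dose at 0.5 mg/kg in the same vehicle.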

[3] = Unbound clearance in rat at 0.5 mg/kg, iv by LC-MS/MS analysis; type: ADME, organism-based; details: in vivo
Procedure, shortened: (§2)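 Male rats, n = 2 per group, dosed intravenously at 0.5 mg/kg as a solution in 100% DMSO. Unbound clearance is derived from total clearance.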

[4] = Drug excretion in bile duct cannulated Sprague-Dawley rat feces assessed as parent compound at 1 mg/kg, iv administered through catheter measured up to 24 hrs by LC-MS/MS analysis; type: ADME, organism-based; details: faeces, read-out: Drug excretion
[5] = target: Sodium channel protein type 2 subunit alpha (Homo sapiens, UniProt Q99250); assay: Inhibition of 20% inactivated human Nav1.2 expressed in CHO cells assessed as inhibition of peak inward current by whole cell patch clamp method; type: cell-based
[6] = target: Sodium channel protein type 10 subunit alpha (Homo sapiens, UniProt Q9Y5Y9); assay: Inhibition of 20% inactivated human Nav1.8 expressed in CHO cells assessed as inhibition of TTX-resistant current by whole cell patch clamp method; type: cell-based
[7] = Tmax in dog at 1.7 mg/kg, po by LC-MS/MS analysis; type: ADME, organism-based, Canis lupus familiaris; details: in vivo; procedure, shortened: as §1
[8] = target: Sodium channel protein type 4 subunit alpha (Homo sapiens, UniProt P35499); assay: Inhibition of 20% inactivated human Nav1.4 expressed in HEK293 cells assessed as inhibition of peak inward current by whole cell patch clamp method; type: cell-based
[9] = Ratio of drug level in brain to plasma in C57BL/6 mouse; type: ADME; details: read-out: BPR
[10] = target: T1, Sodium channel protein type 9 subunit alpha (Homo sapiens, UniProt Q15858); assay: Inhibition of 20% inactivated human Nav1.7 expressed in HEK293 cells assessed as inhibition of peak inward current by whole cell patch clamp method; type: cell-based
T1 sequence (Q15858 whole entry): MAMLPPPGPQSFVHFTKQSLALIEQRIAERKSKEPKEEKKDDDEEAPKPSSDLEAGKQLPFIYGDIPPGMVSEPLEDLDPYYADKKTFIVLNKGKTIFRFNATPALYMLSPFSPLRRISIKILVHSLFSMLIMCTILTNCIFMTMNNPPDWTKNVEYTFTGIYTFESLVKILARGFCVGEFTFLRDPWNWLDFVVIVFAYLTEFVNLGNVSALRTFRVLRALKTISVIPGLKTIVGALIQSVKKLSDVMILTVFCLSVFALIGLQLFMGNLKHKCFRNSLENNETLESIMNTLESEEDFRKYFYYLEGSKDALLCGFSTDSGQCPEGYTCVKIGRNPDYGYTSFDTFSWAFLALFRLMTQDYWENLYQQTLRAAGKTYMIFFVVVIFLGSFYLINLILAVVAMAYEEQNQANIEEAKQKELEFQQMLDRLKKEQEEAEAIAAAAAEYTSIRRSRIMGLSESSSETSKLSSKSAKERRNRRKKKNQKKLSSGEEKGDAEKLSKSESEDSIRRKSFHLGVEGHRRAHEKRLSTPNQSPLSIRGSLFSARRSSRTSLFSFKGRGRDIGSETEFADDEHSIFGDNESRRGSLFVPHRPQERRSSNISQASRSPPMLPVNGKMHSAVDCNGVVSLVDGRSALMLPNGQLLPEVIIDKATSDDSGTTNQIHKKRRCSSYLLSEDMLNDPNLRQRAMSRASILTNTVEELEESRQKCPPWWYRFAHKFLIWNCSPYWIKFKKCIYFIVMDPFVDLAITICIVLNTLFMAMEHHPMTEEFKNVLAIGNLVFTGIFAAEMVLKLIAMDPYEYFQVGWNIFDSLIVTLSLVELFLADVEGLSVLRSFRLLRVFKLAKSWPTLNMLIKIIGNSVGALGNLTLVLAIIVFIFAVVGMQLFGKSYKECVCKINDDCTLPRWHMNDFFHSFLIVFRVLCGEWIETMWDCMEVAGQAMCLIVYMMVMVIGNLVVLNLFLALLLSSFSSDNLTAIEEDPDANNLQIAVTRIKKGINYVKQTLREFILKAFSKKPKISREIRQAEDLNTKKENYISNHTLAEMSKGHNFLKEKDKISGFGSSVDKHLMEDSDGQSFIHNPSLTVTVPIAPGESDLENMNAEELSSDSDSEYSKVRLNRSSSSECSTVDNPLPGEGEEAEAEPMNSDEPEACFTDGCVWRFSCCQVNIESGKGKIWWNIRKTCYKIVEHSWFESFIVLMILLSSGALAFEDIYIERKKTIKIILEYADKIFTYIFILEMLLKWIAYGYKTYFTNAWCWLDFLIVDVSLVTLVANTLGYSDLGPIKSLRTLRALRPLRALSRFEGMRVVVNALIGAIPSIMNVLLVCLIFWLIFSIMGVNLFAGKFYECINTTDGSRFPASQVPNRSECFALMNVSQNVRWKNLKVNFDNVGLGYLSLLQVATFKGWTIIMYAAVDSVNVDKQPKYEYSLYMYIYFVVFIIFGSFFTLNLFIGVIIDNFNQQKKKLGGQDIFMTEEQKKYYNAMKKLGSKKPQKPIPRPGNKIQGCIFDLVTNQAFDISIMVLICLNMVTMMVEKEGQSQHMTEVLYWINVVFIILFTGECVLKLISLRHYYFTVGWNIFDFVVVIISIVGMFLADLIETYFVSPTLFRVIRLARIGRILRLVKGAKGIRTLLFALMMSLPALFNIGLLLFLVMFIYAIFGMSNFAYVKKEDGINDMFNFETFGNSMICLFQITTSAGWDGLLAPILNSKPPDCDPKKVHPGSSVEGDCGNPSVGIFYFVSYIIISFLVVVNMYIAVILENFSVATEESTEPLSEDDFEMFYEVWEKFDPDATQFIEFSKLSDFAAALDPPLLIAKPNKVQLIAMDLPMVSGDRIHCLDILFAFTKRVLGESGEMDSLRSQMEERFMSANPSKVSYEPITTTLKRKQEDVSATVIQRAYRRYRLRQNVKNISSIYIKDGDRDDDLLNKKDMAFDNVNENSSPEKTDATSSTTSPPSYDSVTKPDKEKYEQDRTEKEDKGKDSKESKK
Procedure, shortened: (§3)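 Electrophysiological block was measured with cells depolarized to a voltage that gave 20% channel inactivation, as opposed to a fully non-inactivated (closed) holding condition.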

[11] = Drug uptake in plasma of po dosed histamine induced C57BL/6 mouse model of scratching pretreated for 120 mins followed by histamine-challenge measured after 30 mins; type: ADME, organism-based; details: in vivo, 0.5 h
Procedure, shortened: (§4)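 Male C57BL/6 mice dosed orally 120 min before intradermal histamine. Scratching bouts counted over 30 min and compared with vehicle by one-way ANOVA with Dunnett's test. Total and unbound plasma levels taken 30 min after histamine.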

[12] = target: T2, Sodium channel protein type 5 subunit alpha (Homo sapiens, UniProt Q14524); assay: Inhibition of human Nav1.5 expressed in HEK293 cells assessed as inhibition of sodium current at holding potential of -125 mV measured for 3 to 5 mins by whole cell voltage clamp method; type: cell-based
T2 sequence (Q14524 whole entry): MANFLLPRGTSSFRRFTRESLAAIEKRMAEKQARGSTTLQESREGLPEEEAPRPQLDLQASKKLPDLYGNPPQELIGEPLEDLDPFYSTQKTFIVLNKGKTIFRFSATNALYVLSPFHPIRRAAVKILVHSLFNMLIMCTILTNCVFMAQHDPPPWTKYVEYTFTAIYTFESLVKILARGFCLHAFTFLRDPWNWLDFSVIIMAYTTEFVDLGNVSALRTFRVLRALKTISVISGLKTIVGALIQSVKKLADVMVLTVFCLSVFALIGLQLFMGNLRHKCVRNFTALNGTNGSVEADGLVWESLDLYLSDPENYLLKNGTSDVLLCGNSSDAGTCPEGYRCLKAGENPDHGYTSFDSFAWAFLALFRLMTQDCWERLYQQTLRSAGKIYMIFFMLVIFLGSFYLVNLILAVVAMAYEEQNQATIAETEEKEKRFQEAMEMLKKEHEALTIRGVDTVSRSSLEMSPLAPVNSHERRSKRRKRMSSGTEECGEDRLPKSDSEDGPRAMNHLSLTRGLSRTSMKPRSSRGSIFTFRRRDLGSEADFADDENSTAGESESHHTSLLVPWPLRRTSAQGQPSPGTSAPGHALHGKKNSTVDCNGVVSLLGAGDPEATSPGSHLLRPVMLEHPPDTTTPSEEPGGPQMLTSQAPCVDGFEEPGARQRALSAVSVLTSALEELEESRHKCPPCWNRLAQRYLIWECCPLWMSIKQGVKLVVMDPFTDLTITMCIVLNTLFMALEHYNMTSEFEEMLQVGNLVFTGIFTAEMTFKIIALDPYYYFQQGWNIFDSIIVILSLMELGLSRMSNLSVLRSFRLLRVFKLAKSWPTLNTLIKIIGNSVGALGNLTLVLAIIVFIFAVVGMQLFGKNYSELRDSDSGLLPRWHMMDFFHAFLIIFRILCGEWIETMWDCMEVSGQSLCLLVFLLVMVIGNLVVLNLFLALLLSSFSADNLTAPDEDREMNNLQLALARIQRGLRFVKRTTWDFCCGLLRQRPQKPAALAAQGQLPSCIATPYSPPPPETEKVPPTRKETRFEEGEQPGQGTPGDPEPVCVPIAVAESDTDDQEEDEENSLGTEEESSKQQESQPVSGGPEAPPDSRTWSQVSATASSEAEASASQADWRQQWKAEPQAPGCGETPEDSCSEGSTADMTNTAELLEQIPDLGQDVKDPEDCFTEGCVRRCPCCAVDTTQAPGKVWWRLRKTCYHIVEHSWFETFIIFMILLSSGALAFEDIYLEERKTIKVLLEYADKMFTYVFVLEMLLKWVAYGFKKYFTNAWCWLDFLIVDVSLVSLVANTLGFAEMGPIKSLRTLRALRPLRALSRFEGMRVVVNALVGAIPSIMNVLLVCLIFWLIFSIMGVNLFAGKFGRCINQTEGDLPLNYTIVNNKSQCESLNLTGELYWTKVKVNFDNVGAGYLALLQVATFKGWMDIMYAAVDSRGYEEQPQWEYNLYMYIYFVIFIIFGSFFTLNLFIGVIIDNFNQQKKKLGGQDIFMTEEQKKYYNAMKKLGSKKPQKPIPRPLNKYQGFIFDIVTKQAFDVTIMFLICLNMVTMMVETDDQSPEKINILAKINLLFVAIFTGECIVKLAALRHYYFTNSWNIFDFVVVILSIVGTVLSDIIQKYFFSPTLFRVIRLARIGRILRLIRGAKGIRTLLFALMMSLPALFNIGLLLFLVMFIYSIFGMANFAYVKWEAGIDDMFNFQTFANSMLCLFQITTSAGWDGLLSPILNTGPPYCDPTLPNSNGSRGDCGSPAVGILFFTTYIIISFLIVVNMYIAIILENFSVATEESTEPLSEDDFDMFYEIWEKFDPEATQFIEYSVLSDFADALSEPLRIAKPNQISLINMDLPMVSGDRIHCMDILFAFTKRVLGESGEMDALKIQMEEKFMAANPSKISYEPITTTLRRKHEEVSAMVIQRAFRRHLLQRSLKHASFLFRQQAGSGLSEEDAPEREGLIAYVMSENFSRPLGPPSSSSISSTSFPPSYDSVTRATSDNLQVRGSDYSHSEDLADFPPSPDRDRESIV

[13] = Unbound clearance in dog at 0.5 mg/kg, iv by LC-MS/MS analysis; type: ADME, organism-based, Canis lupus familiaris; details: in vivo
Procedure, shortened: (§5)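 Dogs dosed intravenously at 0.5 mg/kg in 30% HPBCD/70% water, brought to pH 10 with KOH.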

[14] = target: T1, Sodium channel protein type 9 subunit alpha; assay: Inhibition of human Nav1.7 expressed in HEK293 cells assessed as inhibition of sodium current at holding potential of -60 mV measured for 3 to 5 mins by whole cell voltage clamp method; type: cell-based
[15] = target: Sodium channel protein type 1 subunit alpha (Homo sapiens, UniProt P35498); assay: Inhibition of 20% inactivated human Nav1.1 expressed in HEK293 cells assessed as inhibition of peak inward current by whole cell patch clamp method; type: cell-based
[16] = target: T2, Sodium channel protein type 5 subunit alpha; assay: Inhibition of 20% inactivated human Nav1.5 expressed in HEK293 cells assessed as inhibition of peak inward current by whole cell patch clamp method; type: cell-based
[17] = target: T1, Sodium channel protein type 9 subunit alpha; assay: Inhibition of human Nav1.7 in closed state expressed in HEK293 cells assessed as inhibition of sodium current at holding potential of -140 mV measured for 3 to 5 mins by whole cell voltage clamp method; type: cell-based
Procedure, shortened: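 Closed-state (fully non-inactivated) protocol: inhibition was measured with cells held at −140 mV, for comparison with protocols using inactivating depolarizations.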

[18] = Inhibition of 20% inactivated dog Nav1.7 expressed in HEK293T cells assessed as inhibition of sodium current measured for 3 to 5 mins by whole cell voltage clamp method; type: cell-based; details: HEK-293T; procedure, shortened: as §3
[19] = target: Voltage-gated inwardly rectifying potassium channel KCNH2 (Homo sapiens, UniProt Q12809); assay: Displacement of [3H]dofetilide from human ERG expressed in HEK293 cell membranes measured after 90 mins by TopCount scintillation counting method
Voltage-gated inwardly rectifying potassium channel KCNH2, sequence (Q12809 whole entry): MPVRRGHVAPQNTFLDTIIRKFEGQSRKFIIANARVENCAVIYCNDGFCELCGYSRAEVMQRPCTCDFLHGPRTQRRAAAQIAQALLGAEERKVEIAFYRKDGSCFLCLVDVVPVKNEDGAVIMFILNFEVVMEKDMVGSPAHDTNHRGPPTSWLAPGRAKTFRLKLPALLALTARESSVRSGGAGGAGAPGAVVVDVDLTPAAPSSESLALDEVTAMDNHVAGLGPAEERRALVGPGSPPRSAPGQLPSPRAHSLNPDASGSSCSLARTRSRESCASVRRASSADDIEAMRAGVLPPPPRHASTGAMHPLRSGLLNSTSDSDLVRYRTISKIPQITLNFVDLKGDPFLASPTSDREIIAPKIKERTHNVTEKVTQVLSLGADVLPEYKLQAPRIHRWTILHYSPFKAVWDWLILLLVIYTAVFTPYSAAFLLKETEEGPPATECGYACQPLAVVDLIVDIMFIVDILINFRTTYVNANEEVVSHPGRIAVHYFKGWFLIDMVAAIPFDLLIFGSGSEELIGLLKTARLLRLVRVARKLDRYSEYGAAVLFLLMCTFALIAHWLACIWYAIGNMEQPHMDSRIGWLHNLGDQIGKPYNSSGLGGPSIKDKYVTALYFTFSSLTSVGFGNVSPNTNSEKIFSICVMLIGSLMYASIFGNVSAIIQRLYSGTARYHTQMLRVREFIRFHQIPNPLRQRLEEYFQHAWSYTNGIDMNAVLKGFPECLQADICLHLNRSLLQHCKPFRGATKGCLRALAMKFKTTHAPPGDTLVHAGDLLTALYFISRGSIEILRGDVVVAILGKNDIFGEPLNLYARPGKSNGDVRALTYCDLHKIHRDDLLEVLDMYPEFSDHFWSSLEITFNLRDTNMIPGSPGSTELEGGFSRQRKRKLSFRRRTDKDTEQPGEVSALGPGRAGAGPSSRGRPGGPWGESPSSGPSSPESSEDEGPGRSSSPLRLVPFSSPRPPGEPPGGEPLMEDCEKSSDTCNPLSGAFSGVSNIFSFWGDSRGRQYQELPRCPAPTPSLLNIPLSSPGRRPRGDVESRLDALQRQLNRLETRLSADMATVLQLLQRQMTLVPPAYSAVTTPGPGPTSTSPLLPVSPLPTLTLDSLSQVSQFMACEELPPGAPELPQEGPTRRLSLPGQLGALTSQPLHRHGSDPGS

[20] = Volume of distribution at steady state in dog at 0.5 mg/kg, iv by LC-MS/MS analysis; type: ADME, organism-based, Canis lupus familiaris; details: in vivo; procedure, shortened: as §5
[21] = Inhibition of 20% inactivated cynomolgus monkey Nav1.7 expressed in HEK293T cells assessed as inhibition of sodium current measured for 3 to 5 mins by whole cell voltage clamp method; type: cell-based; details: Macaca fascicularis, HEK-293T; procedure, shortened: as §3
[22] = Cmax in dog at 1.7 mg/kg, po by LC-MS/MS analysis; type: ADME, organism-based, Canis lupus familiaris; parameters: dose 1.7 mg/kg, route oral; details: in vivo; procedure, shortened: as §1
[23] = Drug excretion in bile duct cannulated Sprague-Dawley rat bile assessed as parent compound at 1 mg/kg, iv administered through catheter measured up to 24 hrs by LC-MS/MS analysis; type: ADME, organism-based; details: read-out: Drug excretion
[24] = Volume of distribution at steady state in rat at 0.5 mg/kg, iv by LC-MS/MS analysis; type: ADME, organism-based; details: in vivo, read-out: Vdss; procedure, shortened: as §2
[25] = Clearance in rat at 0.5 mg/kg, iv by LC-MS/MS analysis; type: ADME, organism-based; details: in vivo; procedure, shortened: as §2
[26] = Selectivity index, ratio of IC50 for human Nav1.5 expressed in HEK293 cells to IC50 for human Nav 1.7 expressed in HEK293 cells
[27] = Total plasma concentration in histamine induced C57BL/6 mouse model of scratching at 60 mg/kg, po pretreated for 120 mins followed by histamine-challenge measured after 30 mins; type: ADME, organism-based; procedure, shortened: as §4
[28] = Unbound plasma concentration in histamine induced C57BL/6 mouse model of scratching at 5 mg/kg, po pretreated for 120 mins followed by histamine-challenge measured after 30 mins; type: ADME, organism-based; details: in vivo, 0.5 h; procedure, shortened: as §4
[29] = target: Sodium channel protein type 8 subunit alpha (Homo sapiens, UniProt Q9UQD0); assay: Inhibition of 20% inactivated human Nav1.6 expressed in HEK293 cells assessed as inhibition of peak inward current by whole cell patch clamp method; type: cell-based
[30] = Cmax in rat at 10 mg/kg, po by LC-MS/MS analysis; type: ADME, organism-based; parameters: dose 10 mg/kg, route oral; details: in vivo
Procedure, shortened: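 Rats dosed orally at 10 mg/kg as a solution in 30% HPBCD/70% water, brought to pH 10 with KOH.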

[31] = target: Sodium channel protein type 9 subunit alpha (Mus musculus, UniProt Q62205); assay: Inhibition of 20% inactivated mouse Nav1.7 expressed in HEK293 cells assessed as inhibition of sodium current measured for 3 to 5 mins by whole cell voltage clamp method; type: cell-based
Procedure, shortened: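 Mouse NaV1.7 was stably transfected into HEK293 cells. Block was measured with cells depolarized to a voltage that gave 20% channel inactivation.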

[32] = Fraction unbound in dog plasma at 5 uM by LC-MS/MS analysis; type: ADME, cell-free, Canis lupus familiaris

`COc1cc(C(F)(F)F)ccc1-c1ncnc2cc(S(=O)(=O)Nc3nccs3)ccc12` gave a fraction unbound at 0.75 h, 5 µM [1] of 0.016, a bioavailability [2] of 53% and a CL free [3] of 567 mL/min/kg. It also gave a dose excreted at 24 h [4] of 0.6%, an IC50 [5] of 2.1 µM and an IC50 [6] of over 30 µM. For the same molecule, the Tmax [7] was 2.3 h, the IC50 [8] was 17 µM and the Kp [9] was 0.008. The IC50 [10] was 0.14 µM, the Drug uptake [11] was “Dose-dependent effect” and the IC50 [12] was over 30 µM. The CL free [13] was 17 mL/min/kg, the IC50 [14] was 0.009 µM and the IC50 [15] was 7.3 µM. It also gave an IC50 [16] of 16 µM, an IC50 [17] of 7.2 µM and an IC50 [18] of 0.18 µM. It also gave a Ki [19] of over 30 µM, a Vd [20] of 0.31 L/kg and an IC50 [21] of 0.16 µM. It also gave a Cmax [22] of 8 µM, a dose excreted at 24 h [23] of 4.7% and a Vd [24] of 1.5 L. For the same molecule, the clearance [25] was 9 mL/min/kg, the “Ratio IC50” value [26] was over 100 and the concentration at 0.5 h [27] was 150 µM. For the same molecule, the “Cp(f)” value [28] was 0.11 µM, the IC50 [29] was 3.7 µM and the Cmax [30] was 3.4 µM. It also gave an IC50 [31] of 0.18 µM and a fraction unbound at 5 µM [32] of 0.014.
